Measurements: ChEMBL document CHEMBL1777788, “Synthesis and in vitro antimicrobial activities of new (cyano-NNO-azoxy)pyrazole derivatives” (2011)
Converted amounts (≈) assume the structure as drawn.

Experiments:
Candida parapsilosis [1] = experiment: Antimicrobial activity against Candida parapsilosis ATCC 22019 after 48 hrs by microdilution broth method; format: functional; conditions: Lodderomyces parapsilosis, ATCC 22019, 48 h
How it was run: (§1)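 Yeasts were grown overnight on Sabouraud dextrose agar at 35°C, suspended in water, and adjusted at 530 nm to McFarland 0.5 (approximately 1-5 x 10^6 CFU/ml). They were then diluted 1:100 and 1:20 in RPMI 1640 with 0.165 M MOPS and 2% glucose. Compound in DMSO was tested at ten concentrations, 0.25–256 mg/L, with incubation at 35°C. At 48 h, MIC was read spectrophotometrically as 50% turbidity reduction versus growth control.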

Candida albicans [2] = experiment: Antimicrobial activity against Candida albicans isolate 31 after 48 hrs by microdilution broth method; format: functional; conditions: isolate 31, 48 h; how it was run: as §1
Candida albicans [3] = experiment: Antimicrobial activity against Candida albicans isolate 41 after 48 hrs by microdilution broth method; format: functional; conditions: isolate 41, 48 h; how it was run: as §1
Candida albicans [4] = experiment: Antimicrobial activity against Candida albicans isolate 47 after 48 hrs by microdilution broth method; format: functional; conditions: isolate 47, 48 h; how it was run: as §1
Candida albicans [5] = experiment: Antimicrobial activity against Candida albicans isolate 48 after 48 hrs by microdilution broth method; format: functional; conditions: isolate 48, 48 h; how it was run: as §1
Pichia kudriavzevii [6] = experiment: Antimicrobial activity against Candida krusei isolate 31 after 48 hrs by microdilution broth method; format: functional; conditions: isolate 31, 48 h; how it was run: as §1
Pichia kudriavzevii [7] = experiment: Antimicrobial activity against Candida krusei isolate 43 after 48 hrs by microdilution broth method; format: functional
Pichia kudriavzevii [8] = experiment: Antimicrobial activity against Candida krusei isolate 48 after 48 hrs by microdilution broth method; format: functional
Candida tropicalis [9] = experiment: Antimicrobial activity against Candida tropicalis isolate 33 after 48 hrs by microdilution broth method; format: functional; conditions: isolate 33, 48 h; how it was run: as §1
Candida tropicalis [10] = experiment: Antimicrobial activity against Candida tropicalis isolate 11 after 48 hrs by microdilution broth method; format: functional; conditions: isolate 11, 48 h; how it was run: as §1
Candida tropicalis [11] = experiment: Antimicrobial activity against Candida tropicalis isolate 22 after 48 hrs by microdilution broth method; format: functional; conditions: isolate 22, 48 h; how it was run: as §1
Nakaseomyces glabratus [12] = experiment: Antimicrobial activity against Candida glabrata isolate 30 after 48 hrs by microdilution broth method; format: functional; how it was run: as §1
Nakaseomyces glabratus [13] = experiment: Antimicrobial activity against Candida glabrata isolate 32 after 48 hrs by microdilution broth method; format: functional; conditions: isolate 32, 48 h; how it was run: as §1
Nakaseomyces glabratus [14] = experiment: Antimicrobial activity against Candida glabrata isolate 46 after 48 hrs by microdilution broth method; format: functional; how it was run: as §1
Nakaseomyces glabratus [15] = experiment: Antimicrobial activity against Candida glabrata isolate 49 after 48 hrs by microdilution broth method; format: functional; how it was run: as §1
Candida parapsilosis [16] = experiment: Antimicrobial activity against Candida parapsilosis isolate 26 after 48 hrs by microdilution broth method; format: functional; conditions: Lodderomyces parapsilosis, isolate 26, 48 h; how it was run: as §1
Candida parapsilosis [17] = experiment: Antimicrobial activity against Candida parapsilosis isolate 44 after 48 hrs by microdilution broth method; format: functional; conditions: Lodderomyces parapsilosis, isolate 44, 48 h; how it was run: as §1
Candida parapsilosis [18] = experiment: Antimicrobial activity against Candida parapsilosis isolate 19 after 48 hrs by microdilution broth method; format: functional; conditions: Lodderomyces parapsilosis, isolate 19, 48 h; how it was run: as §1
[19] = tested on: Cryptococcus deneoformans; experiment: Antimicrobial activity against Cryptococcus neoformans var. neoformans isolate 14 after 48 hrs by microdilution broth method; format: functional; conditions: isolate 14, 48 h; how it was run: as §1
[20] = tested on: Cryptococcus deneoformans; experiment: Antimicrobial activity against Cryptococcus neoformans var. neoformans isolate 27 after 48 hrs by microdilution broth method; format: functional; conditions: isolate 27, 48 h; how it was run: as §1
[21] = tested on: Cryptococcus deneoformans; experiment: Antimicrobial activity against Cryptococcus neoformans var. neoformans isolate 30 after 48 hrs by microdilution broth method; format: functional; conditions: isolate 30, 48 h; how it was run: as §1
[22] = tested on: Cryptococcus deneoformans; experiment: Antimicrobial activity against Cryptococcus neoformans var. neoformans isolate 25 after 48 hrs by microdilution broth method; format: functional; conditions: isolate 25, 48 h; how it was run: as §1
Pichia kudriavzevii [23] = experiment: Antimicrobial activity against Candida krusei ATCC 6258 after 48 hrs by microdilution broth method; format: functional; conditions: ATCC 6258, 48 h
Escherichia coli = experiment: Antimicrobial activity against Escherichia coli isolate after 24 hrs by microdilution broth method
Proteus mirabilis = experiment: Antimicrobial activity against Proteus mirabilis isolate after 24 hrs by microdilution broth method
Pseudomonas aeruginosa [24] = experiment: Antimicrobial activity against Pseudomonas aeruginosa isolate 1 after 24 hrs by microdilution broth method; conditions: isolate 1, 24 h
Pseudomonas aeruginosa [25] = experiment: Antimicrobial activity against Pseudomonas aeruginosa isolate 2 after 24 hrs by microdilution broth method; conditions: isolate 2, 24 h
Staphylococcus aureus [26] = experiment: Antimicrobial activity against methicillin-resistant Staphylococcus aureus isolate after 24 hrs by microdilution broth method
Staphylococcus aureus [27] = experiment: Antimicrobial activity against methicillin-susceptible Staphylococcus aureus isolate after 24 hrs by microdilution broth method
Candida tropicalis [28] = experiment: Antimicrobial activity against Candida tropicalis isolate 15 after 48 hrs by microdilution broth method; format: functional; conditions: isolate 15, 48 h; how it was run: as §1
Candida parapsilosis [29] = experiment: Antimicrobial activity against Candida parapsilosis isolate 39 after 48 hrs by microdilution broth method; format: functional; conditions: Lodderomyces parapsilosis, isolate 39, 48 h
How it was run: (§2)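 Yeasts grown overnight on Sabouraud dextrose agar at 35°C, suspended in sterile water, and adjusted to McFarland 0.5 at 530 nm (about 1-5 x 10^6 CFU/ml), then diluted 1:100 and 1:20 in RPMI 1640 with 0.165 M MOPS and 2% glucose. Compound in DMSO tested at ten concentrations, 0.25-256 mg/L, at 35°C. MIC read spectrophotometrically at 48 h as 50% turbidity reduction versus growth control.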

Candida albicans [30] = experiment: Antimicrobial activity against Candida albicans ATCC 90028 after 48 hrs by microdilution broth method; format: functional; conditions: ATCC 90028, 48 h; how it was run: as §2

SMILES	MIC (Candida parapsilosis [1]) [µg/mL]	MIC (Candida albicans [2]) [µg/mL]	MIC (Candida albicans [3]) [µg/mL]	MIC (Candida albicans [4]) [µg/mL]	MIC (Candida albicans [5]) [µg/mL]	MIC (Pichia kudriavzevii [6]) [µg/mL]	MIC (Pichia kudriavzevii [7]) [µg/mL]	MIC (Pichia kudriavzevii [8]) [µg/mL]	MIC (Candida tropicalis [9]) [µg/mL]	MIC (Candida tropicalis [10]) [µg/mL]	MIC (Candida tropicalis [11]) [µg/mL]	MIC (Nakaseomyces glabratus [12]) [µg/mL]	MIC (Nakaseomyces glabratus [13]) [µg/mL]	MIC (Nakaseomyces glabratus [14]) [µg/mL]	MIC (Nakaseomyces glabratus [15]) [µg/mL]	MIC (Candida parapsilosis [16]) [µg/mL]	MIC (Candida parapsilosis [17]) [µg/mL]	MIC (Candida parapsilosis [18]) [µg/mL]	MIC [19] [µg/mL]	MIC [20] [µg/mL]	other results
Cc1cc(-c2nn(C)c(C)c2/[N+]([O-])=N/C#N)on1	128 (≈ 520 µM)	128 (≈ 520 µM)	64 (≈ 260 µM)	128 (≈ 520 µM)	128 (≈ 520 µM)	64 (≈ 260 µM)	32 (≈ 130 µM)	64 (≈ 260 µM)	128 (≈ 520 µM)	128 (≈ 520 µM)	> 128	128 (≈ 520 µM)	32 (≈ 130 µM)	128 (≈ 520 µM)	128 (≈ 520 µM)	128 (≈ 520 µM)	128 (≈ 520 µM)	128 (≈ 520 µM)	2 (≈ 8.12 µM)	2 (≈ 8.12 µM)	MIC [21]: 2 µg/mL (≈ 8.12 µM); MIC [22]: 2 µg/mL (≈ 8.12 µM); MIC (Pichia kudriavzevii [23]): 32 µg/mL (≈ 130 µM); MIC (Escherichia coli): > 128 µg/mL; MIC (Proteus mirabilis): > 128 µg/mL; MIC (Pseudomonas aeruginosa [24]): > 128 µg/mL; MIC (Pseudomonas aeruginosa [25]): > 128 µg/mL; MIC (Staphylococcus aureus [26]): 2 µg/mL (≈ 8.12 µM); MIC (Staphylococcus aureus [27]): 4 µg/mL (≈ 16.2 µM)
Cc1cc(-c2c(/[N+]([O-])=N/C#N)c(C)nn2C)no1	> 128	32 (≈ 130 µM)	32 (≈ 130 µM)	128 (≈ 520 µM)	128 (≈ 520 µM)	32 (≈ 130 µM)	32 (≈ 130 µM)	32 (≈ 130 µM)	> 128	128 (≈ 520 µM)	> 128	128 (≈ 520 µM)	16 (≈ 65 µM)	128 (≈ 520 µM)	64 (≈ 260 µM)	128 (≈ 520 µM)	128 (≈ 520 µM)	> 128	8 (≈ 32.5 µM)	8 (≈ 32.5 µM)	MIC [21]: 8 µg/mL (≈ 32.5 µM); MIC [22]: 8 µg/mL (≈ 32.5 µM); MIC (Pichia kudriavzevii [23]): 16 µg/mL (≈ 65 µM); MIC (Escherichia coli): > 128 µg/mL; MIC (Proteus mirabilis): > 128 µg/mL; MIC (Pseudomonas aeruginosa [24]): > 128 µg/mL; MIC (Pseudomonas aeruginosa [25]): > 128 µg/mL; MIC (Staphylococcus aureus [27]): > 128 µg/mL
C[C@@H](c1ncncc1F)[C@](O)(Cn1cncn1)c1ccc(F)cc1F [VORICONAZOLE]	0.06 (≈ 0.172 µM)	< 0.008	< 0.008	0.008 (≈ 0.0229 µM)	< 0.008	0.12 (≈ 0.344 µM)	0.5 (≈ 1.43 µM)	0.25 (≈ 0.716 µM)	< 0.008	0.12 (≈ 0.344 µM)	0.06 (≈ 0.172 µM)	0.25 (≈ 0.716 µM)	4 (≈ 11.5 µM)	0.25 (≈ 0.716 µM)	0.12 (≈ 0.344 µM)	< 0.008	0.016 (≈ 0.0458 µM)	0.008 (≈ 0.0229 µM)	< 0.008	0.016 (≈ 0.0458 µM)	MIC (Candida tropicalis [28]): 0.06 µg/mL (≈ 0.172 µM); MIC (Candida parapsilosis [29]): 0.016 µg/mL (≈ 0.0458 µM); MIC [21]: 0.016 µg/mL (≈ 0.0458 µM); MIC [22]: 0.016 µg/mL (≈ 0.0458 µM); MIC (Candida albicans [30]): 0.008 µg/mL (≈ 0.0229 µM); MIC (Pichia kudriavzevii [23]): 0.25 µg/mL (≈ 0.716 µM)
